Source: ChEMBL document CHEMBL1146219, “Synthesis and evaluation of novel radioiodinated benzamides for malignant melanoma” (J Med Chem, 2007)

Columns and labels:
Conditions in all cases: in vivo
Blood [1] = test: Biodistribution in blood of B16F0 tumor bearing C57BL/6J mouse at 0.37-0.74 MBq, iv after 24 hrs; type: ADME, organism-based
Summary of the method: (§1)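 Female C57BL/6J mice (15-18 g) were given B16F0 cells subcutaneously in the left flank (0.1 mL of 3 × 10⁶ viable cells/mL in Ca²⁺/Mg²⁺-free PBS) at 6-7 weeks and used after ten days. [¹²³I]benzamide (0.37-0.74 MBq, 100 µL, saline) was injected via the tail vein. Groups of n = 5 were killed by CO₂ and cervical dislocation. Organs were weighed and γ-counted, and the carcass was counted too.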

[2] = Biodistribution in melanoma of B16F0 tumor bearing C57BL/6J mouse at 0.37-0.74 MBq, iv after 1 hr; type: ADME, organism-based, B16-F0; summary of the method: as §1
[3] = Biodistribution in melanoma of B16F0 tumor bearing C57BL/6J mouse at 0.37-0.74 MBq, iv after 6 hrs; type: ADME, organism-based, B16-F0
Summary of the method: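 Female C57BL/6J mice (15-18 g) carrying s.c. B16F0 flank tumors (0.1 mL of 3 × 10⁶ viable cells per mL in Ca²⁺/Mg²⁺-free PBS, inoculated at 6-7 weeks, used 10 days later). [¹²³I]tracer 0.37-0.74 MBq in saline, 100 µL, tail-vein i.v. Groups of n = 5 killed at 1-72 h. Organs weighed and γ-counted, carcass activity also counted, values as %ID/g.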

[4] = Biodistribution in melanoma of B16F0 tumor bearing C57BL/6J mouse at 0.37-0.74 MBq, iv after 24 hrs; type: ADME, organism-based, B16-F0; summary of the method: as §1
Liver [5] = test: Biodistribution in liver of B16F0 tumor bearing C57BL/6J mouse at 0.37-0.74 MBq, iv after 1 hr; type: ADME, organism-based; summary of the method: as §1
Liver [6] = test: Biodistribution in liver of B16F0 tumor bearing C57BL/6J mouse at 0.37-0.74 MBq, iv after 6 hrs; type: ADME, organism-based; summary of the method: as §1
Liver [7] = test: Biodistribution in liver of B16F0 tumor bearing C57BL/6J mouse at 0.37-0.74 MBq, iv after 24 hrs; type: ADME, organism-based; summary of the method: as §1
Kidney [8] = test: Biodistribution in kidney of B16F0 tumor bearing C57BL/6J mouse at 0.37-0.74 MBq, iv after 1 hr; type: ADME, organism-based; summary of the method: as §1
Kidney [9] = test: Biodistribution in kidney of B16F0 tumor bearing C57BL/6J mouse at 0.37-0.74 MBq, iv after 6 hrs; type: ADME, organism-based; summary of the method: as §1
Kidney [10] = test: Biodistribution in kidney of B16F0 tumor bearing C57BL/6J mouse at 0.37-0.74 MBq, iv after 24 hrs; type: ADME, organism-based; summary of the method: as §1
Lung [11] = test: Biodistribution in lung of B16F0 tumor bearing C57BL/6J mouse at 0.37-0.74 MBq, iv after 1 hr; type: ADME, organism-based; summary of the method: as §1
Lung [12] = test: Biodistribution in lung of B16F0 tumor bearing C57BL/6J mouse at 0.37-0.74 MBq, iv after 6 hrs; type: ADME, organism-based; summary of the method: as §1
Lung [13] = test: Biodistribution in lung of B16F0 tumor bearing C57BL/6J mouse at 0.37-0.74 MBq, iv after 24 hrs; type: ADME, organism-based; summary of the method: as §1
Heart [14] = test: Biodistribution in heart of B16F0 tumor bearing C57BL/6J mouse at 0.37-0.74 MBq, iv after 1 hr; type: ADME, organism-based; summary of the method: as §1
Heart [15] = test: Biodistribution in heart of B16F0 tumor bearing C57BL/6J mouse at 0.37-0.74 MBq, iv after 6 hrs; type: ADME, organism-based; summary of the method: as §1
Heart [16] = test: Biodistribution in heart of B16F0 tumor bearing C57BL/6J mouse at 0.37-0.74 MBq, iv after 24 hrs; type: ADME, organism-based; summary of the method: as §1
Brain [17] = test: Biodistribution in brain of B16F0 tumor bearing C57BL/6J mouse at 0.37-0.74 MBq, iv after 1 hr; type: ADME, organism-based; summary of the method: as §1
Brain [18] = test: Biodistribution in brain of B16F0 tumor bearing C57BL/6J mouse at 0.37-0.74 MBq, iv after 6 hrs; type: ADME, organism-based; summary of the method: as §1
Brain [19] = test: Biodistribution in brain of B16F0 tumor bearing C57BL/6J mouse at 0.37-0.74 MBq, iv after 24 hrs; type: ADME, organism-based; summary of the method: as §1
Blood [20] = test: Biodistribution in blood of B16F0 tumor bearing C57BL/6J mouse at 0.37-0.74 MBq, iv after 1 hr; type: ADME, organism-based; summary of the method: as §1
Blood [21] = test: Biodistribution in blood of B16F0 tumor bearing C57BL/6J mouse at 0.37-0.74 MBq, iv after 6 hrs; type: ADME, organism-based; summary of the method: as §1

Row | SMILES | Drug uptake (Blood [1]) [% ID/g] | Drug uptake [2] [% ID/g] | Drug uptake [3] [% ID/g] | Drug uptake [4] [% ID/g] | Drug uptake (Liver [5]) [% ID/g] | Drug uptake (Liver [6]) [% ID/g] | Drug uptake (Liver [7]) [% ID/g] | Drug uptake (Kidney [8]) [% ID/g] | Drug uptake (Kidney [9]) [% ID/g] | Drug uptake (Kidney [10]) [% ID/g] | Drug uptake (Lung [11]) [% ID/g] | Drug uptake (Lung [12]) [% ID/g] | Drug uptake (Lung [13]) [% ID/g] | Drug uptake (Heart [14]) [% ID/g] | Drug uptake (Heart [15]) [% ID/g] | Drug uptake (Heart [16]) [% ID/g] | Drug uptake (Brain [17]) [% ID/g] | Drug uptake (Brain [18]) [% ID/g] | Drug uptake (Blood [20]) [% ID/g] | Drug uptake (Blood [21]) [% ID/g] | other results
1 | CCN(CC)CCNC(=O)c1ccccc1[123I] | 0.06 | 7.1 | 8.8 | 3 | 6.8 | 0.73 | 0.1 | 6.8 | 0.76 | 0.06 | 4.5 | 0.82 | 0.09 | 2 | 0.4 | 0.07 | 1.3 | 0.11 | 1.9 | 1.2 | Drug uptake (Brain [19]): 0.01 % ID/g
2 | CCN(CC)CCNC(=O)c1cc([123I])c(NS(C)(=O)=O)cc1OC | 0.01 | 5.4 | 3.6 | 1.7 | 2.3 | 1.2 | 0.28 | 1.3 | 0.49 | 0.06 | 0.67 | 0.38 | 0.03 | 0.42 | 0.19 | 0.04 | 0.05 | 0.02 | 0.77 | 0.49 | –
3 | CCCN(CCC)CCCCNC(=O)c1ccc([123I])cc1 | 0.08 | 6.2 | 7.5 | 6.9 | 49.1 | 33 | 2.9 | 8.6 | 5.4 | 0.52 | 8.2 | 3.9 | 0.39 | 1.9 | 0.81 | 0.12 | 0.5 | 0.17 | 0.52 | 0.35 | Drug uptake (Brain [19]): 0.04 % ID/g
4 | O=C(NCCCCN1CC2CCC1C2)c1ccc([123I])cc1 (configuration not stated) | 0.03 | 3.8 | 3.5 | 3.4 | 43.2 | 27 | 3.5 | 15.2 | 4.9 | 0.59 | 6.9 | 2.1 | 0.4 | 1.05 | 0.44 | 0.13 | 0.1 | 0.06 | 0.48 | 0.24 | Drug uptake (Brain [19]): 0.01 % ID/g
5 | CCCCNCCCCNC(=O)c1cc([123I])c(NC(C)=O)cc1OC | 0.05 | 3.4 | 3.4 | 2.2 | 6 | 1.3 | 0.45 | 3.26 | 0.46 | 0.05 | 2 | 0.45 | 0.04 | 0.64 | 0.28 | 0.06 | 0.04 | 0.02 | 0.84 | 0.47 | –
6 | COc1cc(NC(C)=O)c([123I])cc1C(=O)NCCCCN1CC2CCC1C2 (configuration not stated) | 0.02 | 3.4 | 2.8 | 1.4 | 7.1 | 0.8 | 0.19 | 3.7 | 0.67 | 0.03 | 2.6 | 0.68 | 0.04 | 0.94 | 0.3 | 0.03 | 0.08 | 0.03 | 1.92 | 0.78 | –
7 | CCN(CC)CCNC(=O)c1cc([123I])c(NS(=O)(=O)c2ccc(C)cc2)cc1OC | 0.05 | 4.2 | 2.6 | 1.4 | 3.8 | 1.5 | 0.21 | 1.2 | 0.36 | 0.06 | 0.62 | 0.22 | 0.05 | 0.28 | 0.11 | 0.03 | 0.03 | – | 0.74 | 0.33 | –
